Measured values published in article PMC4437465 (Molecular microbiology, 2014).
Where two headings read alike, the source gives them in different places.

What was measured:
[1] = target: T1, EUR_01830 (Agathobacter rectalis, UniProt A0ABF7PGY2); experiment: isothermal titration calorimetry; format: binding; conditions: 20 mM HEPES, 100 mM NaCl pH 7.0, 25 °C; isotherm not fitted
T1 sequence (A0ABF7PGY2 24-422): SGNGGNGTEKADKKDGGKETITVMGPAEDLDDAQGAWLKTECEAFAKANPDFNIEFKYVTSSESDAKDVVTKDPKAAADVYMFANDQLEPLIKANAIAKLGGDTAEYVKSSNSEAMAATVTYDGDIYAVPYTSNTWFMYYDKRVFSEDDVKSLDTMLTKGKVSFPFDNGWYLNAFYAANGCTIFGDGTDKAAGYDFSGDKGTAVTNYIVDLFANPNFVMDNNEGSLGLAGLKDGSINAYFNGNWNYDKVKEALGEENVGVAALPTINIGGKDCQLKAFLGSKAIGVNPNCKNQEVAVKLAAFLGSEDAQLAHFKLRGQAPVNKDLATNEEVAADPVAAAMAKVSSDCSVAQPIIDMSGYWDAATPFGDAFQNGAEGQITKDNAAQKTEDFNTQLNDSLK

[2] = target: T1, EUR_01830; experiment: isothermal titration calorimetry; format: binding; conditions: 20 mM HEPES, 100 mM NaCl pH 7.0, 25 °C
[3] = target: T2, EUR_01240 (Agathobacter rectalis, UniProt D6E1S8); experiment: isothermal titration calorimetry; format: binding; conditions: read-out: EUR_01240 / Kd; 20 mM HEPES, 100 mM NaCl pH 7.0, 25 °C
T2 sequence (D6E1S8 23-427): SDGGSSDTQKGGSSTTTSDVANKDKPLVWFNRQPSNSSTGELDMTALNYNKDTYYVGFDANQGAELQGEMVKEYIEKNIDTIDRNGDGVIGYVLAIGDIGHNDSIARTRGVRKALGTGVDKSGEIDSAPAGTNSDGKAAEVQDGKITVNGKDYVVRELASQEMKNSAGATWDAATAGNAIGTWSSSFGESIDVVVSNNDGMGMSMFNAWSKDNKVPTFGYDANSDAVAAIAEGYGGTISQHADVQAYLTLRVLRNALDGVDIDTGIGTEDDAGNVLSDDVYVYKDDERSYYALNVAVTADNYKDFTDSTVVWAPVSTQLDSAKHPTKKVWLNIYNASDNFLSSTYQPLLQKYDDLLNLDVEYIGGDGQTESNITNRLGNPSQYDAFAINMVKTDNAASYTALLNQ
Outline: (§1)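 Runs used a low-volume NanoITC at 25 °C. Protein (30–150 μM) was dialysed against 20 mM HEPES, 100 mM NaCl pH 7.0 and loaded in the sample cell, with water in the reference cell. Oligosaccharides (0.5–5 mM) were prepared in dialysis buffer and delivered as a small first injection plus 27 further injections. Stirring was at 350 rpm. Heat of reaction was recorded and fitted for Kd.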

[4] = target: T3, EUR_21100 (Agathobacter rectalis, UniProt A0ABF7PGZ5); experiment: thin layer chromatography of products; format: biochemical; conditions: 25 mM HEPES pH 6.5, 150 mM NaCl, 37 °C
T3 sequence (A0ABF7PGZ5 45-1329): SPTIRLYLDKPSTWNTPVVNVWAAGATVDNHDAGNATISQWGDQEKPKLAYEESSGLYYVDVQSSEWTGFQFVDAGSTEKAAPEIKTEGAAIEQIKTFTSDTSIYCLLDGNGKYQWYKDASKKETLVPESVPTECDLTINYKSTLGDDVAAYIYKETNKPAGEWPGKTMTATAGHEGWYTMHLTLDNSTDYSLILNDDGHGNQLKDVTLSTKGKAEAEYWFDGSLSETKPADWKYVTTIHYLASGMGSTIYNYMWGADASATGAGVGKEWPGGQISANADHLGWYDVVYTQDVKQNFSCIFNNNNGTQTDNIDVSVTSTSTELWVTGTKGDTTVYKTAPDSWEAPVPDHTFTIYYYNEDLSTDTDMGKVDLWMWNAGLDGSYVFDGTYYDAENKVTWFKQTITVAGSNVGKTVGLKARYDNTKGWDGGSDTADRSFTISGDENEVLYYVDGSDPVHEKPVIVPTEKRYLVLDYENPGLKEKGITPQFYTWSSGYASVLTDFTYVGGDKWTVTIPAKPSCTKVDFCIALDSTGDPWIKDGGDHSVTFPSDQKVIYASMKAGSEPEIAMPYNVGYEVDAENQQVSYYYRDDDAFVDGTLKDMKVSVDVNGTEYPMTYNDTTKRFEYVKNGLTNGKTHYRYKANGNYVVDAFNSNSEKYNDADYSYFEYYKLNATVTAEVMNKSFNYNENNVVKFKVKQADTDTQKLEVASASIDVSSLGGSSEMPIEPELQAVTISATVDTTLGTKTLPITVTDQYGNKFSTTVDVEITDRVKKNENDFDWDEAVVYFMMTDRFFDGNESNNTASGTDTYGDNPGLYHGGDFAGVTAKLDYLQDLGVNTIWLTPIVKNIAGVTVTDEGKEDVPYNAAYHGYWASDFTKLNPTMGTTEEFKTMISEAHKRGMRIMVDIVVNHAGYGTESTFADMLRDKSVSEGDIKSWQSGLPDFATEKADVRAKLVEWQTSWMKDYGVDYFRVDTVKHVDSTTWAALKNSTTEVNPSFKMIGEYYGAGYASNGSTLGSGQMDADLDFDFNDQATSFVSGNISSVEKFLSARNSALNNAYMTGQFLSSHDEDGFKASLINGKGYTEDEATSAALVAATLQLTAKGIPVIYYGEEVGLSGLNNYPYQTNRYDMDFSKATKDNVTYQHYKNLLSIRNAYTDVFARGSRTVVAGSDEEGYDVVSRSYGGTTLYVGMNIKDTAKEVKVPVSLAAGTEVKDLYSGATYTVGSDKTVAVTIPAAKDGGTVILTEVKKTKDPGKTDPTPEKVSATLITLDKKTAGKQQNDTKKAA

[5] = target: EUR_31480; experiment: isothermal titration calorimetry; format: binding, Agathobacter rectalis; conditions: read-out: EUR_31480 / Kd; 20 mM HEPES, 100 mM NaCl pH 7.0, 25 °C
Outline: as §1

[6] = target: T1, EUR_01830; experiment: isothermal titration calorimetry; format: binding; conditions: read-out: EUR_01830 / Kd; 20 mM HEPES, 100 mM NaCl pH 7.0, 25 °C
[7] = target: T4, EUR_21010 (Agathobacter rectalis, UniProt C4ZGN9); experiment: isothermal titration calorimetry; format: binding; conditions: 20 mM HEPES, 100 mM NaCl pH 7.0, 25 °C
T4 sequence (C4ZGN9 26-464): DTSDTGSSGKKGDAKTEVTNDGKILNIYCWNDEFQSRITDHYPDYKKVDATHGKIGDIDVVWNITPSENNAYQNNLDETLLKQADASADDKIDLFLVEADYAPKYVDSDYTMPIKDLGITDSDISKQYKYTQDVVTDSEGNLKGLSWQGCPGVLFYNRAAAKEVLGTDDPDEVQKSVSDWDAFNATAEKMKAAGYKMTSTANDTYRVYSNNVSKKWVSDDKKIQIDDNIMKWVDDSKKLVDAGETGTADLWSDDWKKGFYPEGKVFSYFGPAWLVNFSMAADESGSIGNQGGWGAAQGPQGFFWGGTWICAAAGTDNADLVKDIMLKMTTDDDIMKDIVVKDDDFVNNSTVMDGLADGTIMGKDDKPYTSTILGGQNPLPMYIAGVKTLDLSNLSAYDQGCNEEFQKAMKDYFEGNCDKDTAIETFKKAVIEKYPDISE

With OC[C@H]1O[C@H](OC[C@H]2O[C@H](O[C@H]3[C@H](O)[C@@H](O)[C@@H](O[C@H]4[C@H](O)[C@@H](O)[C@@H](OC[C@H]5O[C@H](O[C@H]6[C@H](O)[C@@H](O)[C@@H](O[C@H]7[C@H](O)[C@@H](O)C(O)O[C@@H]7CO)O[C@@H]6CO)[C@H](O)[C@@H](O)[C@@H]5O)O[C@@H]4CO)O[C@@H]3CO)[C@H](O)[C@@H](O)[C@@H]2O)[C@H](O)[C@@H](O)[C@@H]1O (stereo partly shown) [GMM] the isothermal titration calorimetry [1] was “We obtained an isotherm with GMM, but these data could not be fit well enough”.

With OC[C@H]1O[C@H](OC[C@H]2O[C@H](O[C@H]3[C@H](O)[C@@H](O)[C@@H](O[C@H]4[C@H](O)[C@@H](O)C(O)O[C@@H]4CO)O[C@@H]3CO)[C@H](O)[C@@H](O)[C@@H]2O)[C@H](O)[C@@H](O)[C@@H]1O (stereo partly shown) [GM] the Kd ([2]; read-out: EUR_01830 / Kd) was 9080 ± 618 nM.

OC[C@H]1OC(O)[C@H](O)[C@@H](O)[C@H]1O (stereo partly shown) [Galactose] was tested, and the Kd [3] was 415 ± 20.2 nM.

OC[C@H]1OC(O)[C@H](O)[C@@H](O)[C@@H]1O (stereo partly shown) [Glucose] gave a Kd [3] of 1900 ± 460 nM.

In the case of OC[C@H]1O[C@H](O[C@H]2[C@H](O)[C@@H](O)[C@@H](O[C@H]3[C@H](O)[C@@H](O)[C@@H](O[C@H]4[C@H](O)[C@@H](O)[C@@H](O[C@H]5[C@H](O)[C@@H](O)[C@@H](O[C@H]6[C@H](O)[C@@H](O)[C@@H](O[C@H]7[C@H](O)[C@@H](O)C(O)O[C@@H]7CO)O[C@@H]6CO)O[C@@H]5CO)O[C@@H]4CO)O[C@@H]3CO)O[C@@H]2CO)[C@H](O)[C@@H](O)[C@@H]1O (stereo partly shown) [Maltoheptaose], the “thin layer chromatography of products” value [4] is reported as “can hydrolyze longer maltooligosaccharides such as maltohexaose and maltoheptaose” and the Kd ([2]; read-out: EUR_01830 / Kd) is reported as 288 ± 5.9 nM.

With OC[C@H]1O[C@H](O[C@H]2[C@H](O)[C@@H](O)[C@@H](O[C@H]3[C@H](O)[C@@H](O)[C@@H](O[C@H]4[C@H](O)[C@@H](O)[C@@H](O[C@H]5[C@H](O)[C@@H](O)[C@@H](O[C@H]6[C@H](O)[C@@H](O)C(O)O[C@@H]6CO)O[C@@H]5CO)O[C@@H]4CO)O[C@@H]3CO)O[C@@H]2CO)[C@H](O)[C@@H](O)[C@@H]1O (stereo partly shown) [Maltohexaose] the Kd ([2]; read-out: EUR_01830 / Kd) was 160 ± 6 nM.

OC[C@H]1O[C@H](O[C@H]2[C@H](O)[C@@H](O)[C@@H](O[C@H]3[C@H](O)[C@@H](O)[C@@H](O[C@H]4[C@H](O)[C@@H](O)[C@@H](O[C@H]5[C@H](O)[C@@H](O)C(O)O[C@@H]5CO)O[C@@H]4CO)O[C@@H]3CO)O[C@@H]2CO)[C@H](O)[C@@H](O)[C@@H]1O (stereo partly shown) [Maltopentaose] gave a Kd ([2]; read-out: EUR_01830 / Kd) of 194 ± 34.8 nM.

Work on OC[C@H]1O[C@H](O[C@H]2[C@H](O)[C@@H](O)C(O)O[C@@H]2CO)[C@H](O)[C@@H](O)[C@@H]1O (stereo partly shown) [Maltose] yielded a Kd [5] of 563 ± 66.4 nM.

With OC[C@H]1O[C@H](O[C@H]2[C@H](O)[C@@H](O)[C@@H](O[C@H]3[C@H](O)[C@@H](O)[C@@H](O[C@H]4[C@H](O)[C@@H](O)C(O)O[C@@H]4CO)O[C@@H]3CO)O[C@@H]2CO)[C@H](O)[C@@H](O)[C@@H]1O (stereo partly shown) [Maltotetraose] the Kd [5] was 1670 ± 199 nM and the Kd ([2]; read-out: EUR_01830 / Kd) was 112 ± 19.8 nM.

Compound OC[C@H]1O[C@H](O[C@H]2[C@H](O)[C@@H](O)[C@@H](O[C@H]3[C@H](O)[C@@H](O)C(O)O[C@@H]3CO)O[C@@H]2CO)[C@H](O)[C@@H](O)[C@@H]1O (stereo partly shown) [Maltotriose] has a Kd [6] of 550 ± 14 nM and a Kd [5] of 355 ± 0.4 nM.

In the case of OC[C@H]1O[C@@H](O[C@H]2[C@H](O)[C@@H](O)C(O)O[C@@H]2CO)[C@H](O)[C@@H](O)[C@@H]1O (stereo partly shown) [cellobiose], the Kd [7] is reported as 542 nM.

With OC[C@H]1O[C@@H](O[C@H]2[C@H](O)[C@@H](O)[C@H](O[C@H]3[C@H](O)[C@@H](O)[C@H](O[C@H]4[C@H](O)[C@@H](O)C(O)O[C@@H]4CO)O[C@@H]3CO)O[C@@H]2CO)[C@H](O)[C@@H](O)[C@@H]1O (stereo partly shown) [cellotetraose] the Kd [7] was 3010 nM.

For OC[C@H]1O[C@@H]2O[C@H]3[C@H](O)[C@@H](O)[C@@H](O[C@H]4[C@H](O)[C@@H](O)[C@@H](O[C@H]5[C@H](O)[C@@H](O)[C@@H](O[C@H]6[C@H](O)[C@@H](O)[C@@H](O[C@H]7[C@H](O)[C@@H](O)[C@@H](O[C@H]1[C@H](O)[C@H]2O)O[C@@H]7CO)O[C@@H]6CO)O[C@@H]5CO)O[C@@H]4CO)O[C@@H]3CO [α-cyclodextrin], the Kd [2] was 39 900 ± 2 430 nM.
